A1_apoptosis_2: A1 inhibition read as caspase activation; MEF A1-2A-BIM cells, caspase-Glo luminescence, 3 h; percent of clofoctol response, DMSO zero; caspase activation, % (concentration not given with the values); 24,000 tested, under 10 active; in the data active = caspase activation above about 5.9%
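Material: A1-2A-BIM-expressing MEF cells. Buffer or medium: RPMI-1640 plus 10% FBS. Incubation: cells settled overnight, compound exposure 3 h at 37 °C, 5% CO2. Signal: Caspase-Glo 3/7 luminescence, 1 h at room temperature.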
T_cruzi_intra: blocks T. cruzi growth inside host cells; activity score (inhibition), % at 5.01 µM; 22,000 tested, 4.9% active; intracellular Trypanosoma cruzi in host cells, plate reader; in the data active = activity score above about 55%;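 note: parasites and compound incubated about four days before reading; 0% = median of neutral control wells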
INS-1E_rescue: rescue of cytokine-induced death in INS-1E beta cells | INS-1E cytokine-induced death, ATP luminescence, 48 h; normalised: neutral wells 0, positive control 100 | protection from cytokine-induced ATP loss, % at 10 µM | 20,000 tested, 0.1% active | AID 488910;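 active = mean replicate protection from cytokine-induced ATP loss at least 50% and at least 75% of replicates each reaching 50%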
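assay system = INS-1E rat insulinoma cells | amount = 8000 cells per well | medium = phenol-red-free RPMI with 5% fetal bovine serum | doses = one compound concentration, pin transfer | timing = 48 h cytokine plus compound treatment, 10 min reagent incubation | also added = IL-1β, TNF-α and IFN-γ cytokine mix | signal = CellTiter-Glo luminescence measuring cellular ATP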
The depositor's hits bear a star; u = inconclusive; x = no result given. The entries come from a sample that favours hits as a whole.

SMILES A1_apoptosis_2 T_cruzi_intra INS-1E_rescue
COc1ccc(-c2cn(CC(=O)N3CCOCC3)nn2)cc1OC 0 x x
Cc1noc(C)c1NC(=O)Nc1cccc2c1O[C@@H](CN(C)S(C)(=O)=O)[C@H](C)CN([C@H](C)CO)C2=O x -34 4
C[C@H](CO)N1C[C@H](C)[C@@H](CN(C)C(=O)Nc2ccc(C(F)(F)F)cc2)Oc2ccc(NC(=O)Nc3ccc(C(F)(F)F)cc3)cc2C1=O x u -103
COc1ccc([C@H]2C[C@H]3C(Br)=CC2C(=O)[C@]32CO2)cc1 0 x x
C[C@@H]1CCCCO[C@H](CN(C)Cc2ccc(C(F)(F)F)cc2)[C@@H](C)CN([C@H](C)CO)C(=O)c2cc(NS(=O)(=O)c3ccc(Cl)cc3)ccc2O1 2 69* -31
O=C(CCCCCC(=O)Nc1ccccc1O)N/N=C/c1ccc(CO)o1 0 -4 13
C[C@@H]1CN([C@@H](C)CO)C(=O)c2cccc(NC(=O)Nc3ccc(C(F)(F)F)cc3)c2O[C@H]1CN(C)S(=O)(=O)c1cccs1 0 79* -20
Cc1noc(C)c1S(=O)(=O)Nc1ccc2c(c1)C(=O)N([C@@H](C)CO)C[C@H](C)[C@H](CN(C)Cc1ccc(Cl)c(Cl)c1)O2 0 62* -12
C[C@@H]1CN([C@@H](C)CO)C(=O)Cc2cc(NS(=O)(=O)c3ccccc3)ccc2O[C@@H]1CN(C)S(=O)(=O)c1ccc(Cl)cc1 0 67* -6
Cc1noc(C)c1S(=O)(=O)Nc1ccc2c(c1)CC(=O)N([C@@H](C)CO)C[C@@H](C)[C@@H](CN(C)Cc1ccc(C(F)(F)F)cc1)O2 -1 34 -10
CCCCCCC/C=N/NC(=O)CCCCCCC(=O)OC 1 -16 6
O=C(N=NC=C1C=CN(O)C=C1)c1ccccc1O -1 -5 -35

Source: PubChem
